The list is not random: actives were taken first. Their share in the collection is about 2.8%.
Measles CPE: compounds protecting cells from measles virus cytopathic effect, primary screen, measles RdRp inhibitor project, single point, MLSMR library, absorbance; Measles virus-infected cells, CPE protection; protection (pct of control), % at 4 µM; actives 1.5% (n = 140,000); AID 841, 2007; in the data active = protection mostly above about 24%, no sharp cut-off; inactive = mostly below about 26%
NPY-Y1 PAM-ag: NPY-Y1 receptor potentiators or agonists, primary screen, cell-based. Neuropeptide Y receptor type 1 (Homo sapiens), P25929. NPY-Y1 expressing cells, potentiator/agonist activation. activation, % at 3.6 µM. actives 0.37% (n = 220,000). AID 1304, 2008; in the data active = activation above about 33%, passing the limit was not always enough;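 note: cells stimulated with NPY at EC10 then isoproterenol at EC100; 0% = low agonist plus stimulus and 100% = saturating agonist plus stimulus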
Rad51 HR inh: human RAD51 strand exchange inhibitors, primary screen, biochemical, fluorescence. actives 0.085% (n = 200,000). AID 1385, 2008. inhibition, % at 10 µM. hRad51 DNA strand exchange, fluorescence dequenching;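 active = inhibition above 40% at the single screening dose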;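 note: 0% = DMSO control wells and 100% = blanks with heterologous ssDNA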
Target sequence (Q06609 whole entry, looked up): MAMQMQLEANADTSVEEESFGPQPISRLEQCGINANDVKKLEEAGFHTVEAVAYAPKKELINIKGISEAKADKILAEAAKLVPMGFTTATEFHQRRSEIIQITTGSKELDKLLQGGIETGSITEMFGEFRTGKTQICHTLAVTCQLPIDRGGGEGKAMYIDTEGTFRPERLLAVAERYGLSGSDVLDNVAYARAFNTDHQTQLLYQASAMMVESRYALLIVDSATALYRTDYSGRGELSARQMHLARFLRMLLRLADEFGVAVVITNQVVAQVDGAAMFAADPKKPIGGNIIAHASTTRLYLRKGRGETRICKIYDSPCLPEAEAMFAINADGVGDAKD
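Test system: preformed human Rad51 ssDNA filaments; also added: Donor/quencher-labelled 47-bp dsDNA substrate; doses: 10 µM final, single point; times: 37 °C 15-min filament assembly, 30-min compound preincubation, 15-min exchange; detection: FRET fluorescence dequenching, excitation 485 nm, emission 520 nm; read-out basis: Fluorescence-based percent inhibition, control- and blank-normalised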
NPY Y2 blocker: NPY-Y2 receptor antagonists, primary screen, cell-based; actives 0.99% (n = 140,000); AID 793, 2007; Neuropeptide Y receptor type 2 (Homo sapiens), P49146; inhibition, % at 2.7 µM; NPY-Y2 expressing cells, antagonist mode; in the data active = inhibition above about 17%;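 note: 0% = vehicle with agonist challenge and 100% = reference antagonist with challenge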
Target sequence (P49146 whole entry, looked up): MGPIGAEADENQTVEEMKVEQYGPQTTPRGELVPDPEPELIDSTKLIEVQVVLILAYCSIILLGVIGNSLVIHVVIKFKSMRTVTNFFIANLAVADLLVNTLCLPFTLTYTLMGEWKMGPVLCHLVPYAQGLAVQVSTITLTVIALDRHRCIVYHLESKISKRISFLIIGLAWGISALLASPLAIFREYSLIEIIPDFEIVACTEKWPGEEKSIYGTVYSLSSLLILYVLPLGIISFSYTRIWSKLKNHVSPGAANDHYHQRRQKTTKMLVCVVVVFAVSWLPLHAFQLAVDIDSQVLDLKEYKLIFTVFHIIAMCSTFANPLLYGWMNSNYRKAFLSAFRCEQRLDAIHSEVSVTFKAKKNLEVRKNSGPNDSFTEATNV
NPY Y1 blocker: NPY-Y1 receptor antagonists, primary screen, cell-based | actives 1% (n = 200,000) | Neuropeptide Y receptor type 1 (Homo sapiens), P25929 | inhibition, % at 3.6 µM | HEK293-CNG Y1 cells, membrane potential fluorescence; NPY at EC95, then isoproterenol;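 active = inhibition above the campaign mean inhibition of all tested compounds plus 3 SD, cut at about 20% in these data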;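 note: 0% = DMSO wells given NPY plus isoproterenol and 100% = isoproterenol alone without NPY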
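Test system – HEK293 Y1/CNG channel cell line · Also added – NPY agonist 25 nM, then isoproterenol 1 µM plus Ro 20-1724 25 µM · Compound dosing – one concentration, 3.6 µM, in 0.4% DMSO · Schedule – compound incubation 1 h at room temperature, readout 45 min post-stimulation · Technique – fluorescence, membrane potential probe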
NPY-Y2 PAM-ag: NPY-Y2 potentiators or agonists, primary screen, cell-based | Neuropeptide Y receptor type 2 (Homo sapiens), P49146 | activation, % at 3.6 µM | cells expressing NPY-Y2, potentiator/agonist read-out | AID 1359, 2008 | actives 0.45% (n = 220,000); in the data active = activation above about 27%;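 note: cells stimulated with NPY near EC25 plus isoproterenol at EC100; 0% = vehicle plus submaximal agonist and 100% = vehicle plus saturating agonist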
Active calls of the source: *.

Results for COc1cc2c(cc1OC)CN(C(=O)c1cccc([N+](=O)[O-])c1)CC2 ?
NPY-Y1 PAM-ag: 3.0; NPY-Y2 PAM-ag: 3.2

What do the screens show for `C/C(=N/OCO/N=C(/C)c1ccc(F)cc1)c1ccc(F)cc1`?
Measles CPE: 28.8*; NPY-Y1 PAM-ag: -20.6; Rad51 HR inh: -0.1; NPY Y2 blocker: 9.2; NPY Y1 blocker: 3.1; NPY-Y2 PAM-ag: 3.9

Results for C/C(Cl)=C\Cn1c(Nc2ccccc2)nc2c1c(=O)n(C)c(=O)n2C ?
Measles CPE: 24.7*; NPY-Y1 PAM-ag: 5.7; Rad51 HR inh: 3.4; NPY Y2 blocker: 4.6; NPY Y1 blocker: 0.2; NPY-Y2 PAM-ag: 6.5

What do the screens show for `COn1c(SCc2cccc(Cl)c2)nc2ccccc2c1=O`?
Measles CPE: 2.8; NPY-Y1 PAM-ag: -56.0; Rad51 HR inh: -1.7; NPY Y2 blocker: 17.3*; NPY Y1 blocker: 21.9*; NPY-Y2 PAM-ag: -4.6

How did COc1ccc(N2CCN(C(=O)CSc3nnc4c(C)cc5ccc(C)c(C)c5n34)CC2)cc1 do in these assays?
Measles CPE: 50.2*; NPY-Y1 PAM-ag: 25.2; Rad51 HR inh: -5.7; NPY Y2 blocker: -2.4; NPY Y1 blocker: 9.2; NPY-Y2 PAM-ag: -2.1

Results for O=[N+]([O-])c1ccc(-c2nc(-c3cccs3)c(-c3cccs3)[nH]2)cc1 ?
Measles CPE: 5.2; NPY-Y1 PAM-ag: 44.2*; Rad51 HR inh: -82.6; NPY Y2 blocker: -6.4; NPY Y1 blocker: -16.9; NPY-Y2 PAM-ag: 45.4*

Results for COc1ccccc1N1CCN(C(=S)NC(=O)/C=C/c2ccccc2)CC1 ?
NPY-Y1 PAM-ag: -18.1; Rad51 HR inh: 8.8; NPY-Y2 PAM-ag: -1.5

What do the screens show for `O=C(O)COc1ccc2c(-c3ccccc3)cc(=O)oc2c1`?
NPY-Y1 PAM-ag: -22.6; Rad51 HR inh: 1.3; NPY Y2 blocker: 6.9; NPY Y1 blocker: 20.1*; NPY-Y2 PAM-ag: -41.0

What do the screens show for `O=C(Nc1ccccn1)c1cccs1`?
Measles CPE: 7.6; NPY-Y1 PAM-ag: -4.1; Rad51 HR inh: -11.6; NPY Y2 blocker: 2.2; NPY Y1 blocker: -1.6; NPY-Y2 PAM-ag: 12.8

What do the screens show for `C=CCSc1nc(N)c(C#N)c(-c2ccc(C)cc2)c1C#N`?
Measles CPE: 31.5; NPY-Y1 PAM-ag: 44.8*; Rad51 HR inh: -5.8; NPY Y2 blocker: -6.8; NPY Y1 blocker: -12.0; NPY-Y2 PAM-ag: 45.1*

Results for O=C(CSc1nnc(-c2ccccc2F)n1CCc1ccccc1)Nc1ccc2[nH]c(=O)[nH]c2c1 ?
Measles CPE: 4.1; NPY-Y1 PAM-ag: -9.2; Rad51 HR inh: -3.0; NPY Y2 blocker: 0.1; NPY Y1 blocker: -1.2; NPY-Y2 PAM-ag: -3.3

How did NC(=O)NC(CCC(=O)O)C(=O)O (centres undefined) do in these assays?
Rad51 HR inh: 9.1

Results for CCOC(=O)CSc1nc2c(sc(=S)n2Cc2ccco2)c(=O)n1-c1ccccc1 ?
Measles CPE: 2.2; NPY-Y1 PAM-ag: -49.7; Rad51 HR inh: -0.8; NPY Y2 blocker: 36.3*; NPY Y1 blocker: 60.5*; NPY-Y2 PAM-ag: -37.8

What do the screens show for `CCCNC(=O)c1sc2c(c1C(=O)Nc1ccccn1)CCCC2`?
NPY-Y1 PAM-ag: -20.1; Rad51 HR inh: -0.4; NPY Y1 blocker: 21.4*; NPY-Y2 PAM-ag: -11.5

What do the screens show for `COc1cc2c(cc1OC)C(c1cccc([N+](=O)[O-])c1)N(C(=O)c1ccc(F)cc1)CC2` (centres undefined)?
Measles CPE: 3.6; NPY-Y1 PAM-ag: -27.4; Rad51 HR inh: -1.1; NPY Y2 blocker: 33.0*; NPY Y1 blocker: 31.8*; NPY-Y2 PAM-ag: -2.3

What do the screens show for `CS(=O)(=O)c1ccc2nc(N)sc2c1`?
Measles CPE: 4.9; NPY-Y1 PAM-ag: 41.0*; Rad51 HR inh: 2.3; NPY Y2 blocker: 0.0; NPY Y1 blocker: 17.0; NPY-Y2 PAM-ag: 7.7

Results for O=C(O)c1cccn1Cc1ccccc1F ?
Measles CPE: 44.0*; NPY-Y1 PAM-ag: -11.4; Rad51 HR inh: -8.6; NPY Y2 blocker: -0.4; NPY Y1 blocker: 4.1; NPY-Y2 PAM-ag: 1.0

Results for COCCn1c(=S)[nH]c2cc(C(=O)N3CCC(C(N)=O)(N4CCCCC4)CC3)ccc2c1=O ?
Measles CPE: 11.1; NPY-Y1 PAM-ag: -23.1; Rad51 HR inh: 0.1; NPY Y2 blocker: 3.0; NPY Y1 blocker: -1.2; NPY-Y2 PAM-ag: 10.1

Results for CC1=CC(C)(C)Nc2ccc(OC(=O)CN3C(=O)c4ccccc4C3=O)cc21 ?
Measles CPE: 9.4; NPY-Y1 PAM-ag: -5.5; Rad51 HR inh: -7.0; NPY Y2 blocker: 4.4; NPY Y1 blocker: 5.3; NPY-Y2 PAM-ag: 10.5

Results for CCC(C)NC(=O)CSc1nnc(-c2ccc(Cl)cc2)n1N (centres undefined) ?
NPY-Y1 PAM-ag: -13.0; Rad51 HR inh: 5.9; NPY Y1 blocker: -4.5; NPY-Y2 PAM-ag: -10.3

What do the screens show for `CCS(=O)(=O)c1ccc(C(=O)Nc2ccccc2)c(Cl)c1Cl`?
Measles CPE: 89.2*; NPY-Y1 PAM-ag: 2.2; Rad51 HR inh: 8.5; NPY Y2 blocker: 0.2; NPY Y1 blocker: -0.2; NPY-Y2 PAM-ag: -8.8

What do the screens show for `C/C(=N/Nc1nc(-c2ccccc2)cc(-c2ccccc2)n1)c1ccc(N)cc1`?
Measles CPE: 5.1; NPY-Y1 PAM-ag: 5.8; Rad51 HR inh: 2.4; NPY Y2 blocker: 4.0; NPY Y1 blocker: -4.8; NPY-Y2 PAM-ag: 8.0

Results for Cc1ccc(-n2c(SCC(=O)N3CC(=O)Nc4ccccc43)nc3ccccc3c2=O)cc1 ?
Measles CPE: 32.8*; NPY-Y1 PAM-ag: 25.0; Rad51 HR inh: -2.0; NPY Y2 blocker: 2.8; NPY Y1 blocker: -1.7; NPY-Y2 PAM-ag: 2.3

How did CCC(C)(C(=O)NC1CCCCC1)N(CC1CCCO1)C(=O)CNC(=O)c1ccccc1 (centres undefined) do in these assays?
Measles CPE: 23.3; NPY-Y1 PAM-ag: 1.6; Rad51 HR inh: -13.1; NPY Y2 blocker: 1.3; NPY Y1 blocker: -0.4; NPY-Y2 PAM-ag: 6.3

Results for N#C/C(=C1/CCCCCN1)c1nc2ccccc2[nH]1 ?
Measles CPE: 20.2; NPY-Y1 PAM-ag: 20.0; Rad51 HR inh: -1.3; NPY Y2 blocker: 0.1; NPY Y1 blocker: 1.1; NPY-Y2 PAM-ag: 8.6

How did CNc1nc(OCC(F)(F)F)nc(N2CCOCC2)n1 do in these assays?
Measles CPE: 10.2; NPY-Y1 PAM-ag: -16.3; Rad51 HR inh: -4.6; NPY Y2 blocker: -0.6; NPY Y1 blocker: -1.4; NPY-Y2 PAM-ag: 13.6

Results for COc1ccc(CC(=O)Nc2nn(C)c3nc4c(C)cccc4cc23)cc1 ?
NPY-Y1 PAM-ag: -21.2; Rad51 HR inh: -2.6; NPY-Y2 PAM-ag: -4.2
